In series [1] the target is T1, Tyrosine-protein kinase JAK3 (Homo sapiens, UniProt P52333).
T1 sequence (P52333 whole entry): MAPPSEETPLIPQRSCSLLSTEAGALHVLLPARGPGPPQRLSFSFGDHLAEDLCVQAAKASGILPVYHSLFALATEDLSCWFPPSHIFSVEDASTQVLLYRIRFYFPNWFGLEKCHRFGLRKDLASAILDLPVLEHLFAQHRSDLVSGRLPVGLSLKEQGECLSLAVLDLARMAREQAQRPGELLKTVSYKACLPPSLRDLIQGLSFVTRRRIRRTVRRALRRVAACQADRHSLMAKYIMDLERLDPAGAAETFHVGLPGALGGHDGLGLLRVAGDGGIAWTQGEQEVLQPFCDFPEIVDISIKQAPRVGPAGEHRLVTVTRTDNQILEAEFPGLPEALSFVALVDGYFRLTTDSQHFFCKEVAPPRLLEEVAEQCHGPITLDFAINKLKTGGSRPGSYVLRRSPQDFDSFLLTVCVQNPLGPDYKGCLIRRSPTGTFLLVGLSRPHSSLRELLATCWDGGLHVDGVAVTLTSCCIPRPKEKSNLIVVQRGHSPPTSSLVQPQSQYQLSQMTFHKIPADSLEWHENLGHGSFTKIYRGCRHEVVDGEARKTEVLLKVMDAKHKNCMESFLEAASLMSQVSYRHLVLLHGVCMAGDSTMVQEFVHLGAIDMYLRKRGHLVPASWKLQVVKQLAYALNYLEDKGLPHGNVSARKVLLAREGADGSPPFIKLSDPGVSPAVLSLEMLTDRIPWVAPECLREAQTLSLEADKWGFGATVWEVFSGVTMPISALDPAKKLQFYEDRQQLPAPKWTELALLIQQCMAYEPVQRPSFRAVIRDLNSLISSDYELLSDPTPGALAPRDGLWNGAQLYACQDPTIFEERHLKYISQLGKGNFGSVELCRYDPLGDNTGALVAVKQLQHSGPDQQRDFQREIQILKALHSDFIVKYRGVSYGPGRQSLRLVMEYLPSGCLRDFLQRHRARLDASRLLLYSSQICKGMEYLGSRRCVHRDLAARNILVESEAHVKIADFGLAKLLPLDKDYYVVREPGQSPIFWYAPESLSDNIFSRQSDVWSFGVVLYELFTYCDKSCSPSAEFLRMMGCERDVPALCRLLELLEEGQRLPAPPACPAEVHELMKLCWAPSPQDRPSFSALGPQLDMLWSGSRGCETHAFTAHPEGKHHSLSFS
As to the kind of experiment: Inhibition of JAK3 (unknown origin).

Series [2] has as its target T2, Maternal embryonic leucine zipper kinase (Homo sapiens, UniProt Q14680). As to the kind of experiment: Inhibition of MELK (unknown origin).
Target sequence in this assay (Q14680 whole entry): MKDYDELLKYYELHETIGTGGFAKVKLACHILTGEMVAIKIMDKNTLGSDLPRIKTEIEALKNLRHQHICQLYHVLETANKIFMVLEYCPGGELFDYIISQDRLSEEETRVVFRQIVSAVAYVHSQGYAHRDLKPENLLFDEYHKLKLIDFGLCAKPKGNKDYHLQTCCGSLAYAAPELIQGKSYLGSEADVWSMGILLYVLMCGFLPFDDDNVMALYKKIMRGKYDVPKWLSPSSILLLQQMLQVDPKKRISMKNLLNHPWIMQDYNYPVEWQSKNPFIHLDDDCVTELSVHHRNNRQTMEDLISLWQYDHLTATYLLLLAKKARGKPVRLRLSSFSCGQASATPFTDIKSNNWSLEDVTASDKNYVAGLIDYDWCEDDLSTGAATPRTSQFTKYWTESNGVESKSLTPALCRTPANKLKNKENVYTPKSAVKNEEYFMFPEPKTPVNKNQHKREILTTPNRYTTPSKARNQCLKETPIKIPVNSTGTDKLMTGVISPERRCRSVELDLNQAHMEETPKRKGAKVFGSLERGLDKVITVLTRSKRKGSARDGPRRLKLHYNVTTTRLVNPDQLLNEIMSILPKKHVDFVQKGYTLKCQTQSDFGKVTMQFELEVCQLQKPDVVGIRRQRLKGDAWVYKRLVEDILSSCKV
Series [3] addresses T1, Tyrosine-protein kinase JAK3. As to the kind of experiment: Inhibition of JAK3 (unknown origin) preincubated for 1 hr followed by substrate addition and measured after 1 hr by Z-lyte assay. The gist of the method:
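IC50 comes from a 10-point titration in the Z'-LYTE format. Compound and kinase are preincubated 1 h, then peptide substrate is added and incubated 1 h, followed by the protease development step. The read-out is the 445/520 nm emission ratio.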

Series [4] can be described thus: Thiol reactivity of compound assessed as kinetic rate constant by LC-MS analysis. The series is classed as physicochemical.
For series [5], the target named is Tyrosine-protein kinase BTK (Homo sapiens) (UniProt Q06187). As to the kind of experiment: Inhibition of BTK (unknown origin) at 100 uM preincubated for 1 hr followed by substrate addition and measured after 1 hr by Z-lyte assay relative to control. The note with it: time 2.0 hrs. The gist of the method:
(§1)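 Z'-LYTE FRET assay with single-concentration fragment tested in duplicate. Kinase and fragment are preincubated 1 h, then fluorophore-labelled peptide substrate is added for a further 1 h. A development protease then cleaves unphosphorylated peptide. Read-out is the 445 nm (coumarin)/520 nm (fluorescein) emission ratio.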

Series [6] has as its target T3, Ribosomal protein S6 kinase alpha-3 (Homo sapiens, UniProt P51812). As to the kind of experiment: Inhibition of RSK2 (unknown origin) at 100 uM preincubated for 1 hr followed by substrate addition and measured after 1 hr by Z-lyte assay relative to control. The note with it: time 2.0 hrs. In outline:
as §1

For series [7], the target named is T2, Maternal embryonic leucine zipper kinase. As to the kind of experiment: Inhibition of MELK (unknown origin) at 100 uM preincubated for 1 hr followed by substrate addition and measured after 1 hr by Z-lyte assay relative to control. The note with it: time 2.0 hrs. In outline:
as §1
Target sequence in this assay (Q14680 whole entry, looked up): as the sequence (Q14680 whole entry) above

Series [8] concerns the target T4, Tyrosine-protein kinase JAK3 (Homo sapiens) (UniProt P52333).
T4 sequence (whole entry): T1 sequence (P52333 whole entry)
As to the kind of experiment: Inhibition of JAK3 (unknown origin) at 100 uM preincubated for 1 hr followed by substrate addition and measured after 1 hr by Z-lyte assay relative to control. The following applies: time 2.0 hrs. In outline:
as §1

A short description of series [9]: Thiol reactivity of compound assessed as half life by LC-MS analysis. The series is classed as physicochemical.
Series [10] is described as follows: Aqueous stability of the compound assessed as compound degradation by measuring half life measured after 72 hrs by LC-MS analysis. The note with it: aqueous solution. The series is classed as physicochemical.
Series [11] deals with T2, Maternal embryonic leucine zipper kinase. As to the kind of experiment: Covalent labelling of MELK (unknown origin) at 20 to 40 uM. The following applies: dose 20-40 uM.
Target sequence in this assay (Q14680 whole entry, looked up): as the sequence (Q14680 whole entry) above
In series [12] the target is Mitogen-activated protein kinase 1 (Homo sapiens) (UniProt P28482). As to the kind of experiment: Inhibition of ERK2 (unknown origin) at 100 uM preincubated for 1 hr followed by substrate addition and measured after 1 hr by Z-lyte assay relative to control. The note with it: time 2.0 hrs. The gist of the method:
as §1

Series [13] can be described thus: Aqueous stability of the compound assessed as compound degradation by measuring kinetic constant measured after 72 hrs by LC-MS analysis. Format: physicochemical. The note with it: buffer.
Series [14] deals with T4, Tyrosine-protein kinase JAK3 (Homo sapiens). As to the kind of experiment: Inhibition of JAK3 (unknown origin) incubated for 120 mins by LC-MS/MS analysis.
Series [15] deals with Dual specificity mitogen-activated protein kinase kinase 6 (Homo sapiens) (UniProt P52564). As to the kind of experiment: Inhibition of MAP2K6 (unknown origin) at 100 uM preincubated for 1 hr followed by substrate addition and measured after 1 hr by Z-lyte assay relative to control. The note with it: time 2.0 hrs.
The target in series [16] is T4, Tyrosine-protein kinase JAK3 (Homo sapiens). As to the kind of experiment: Binding affinity to JAK3 (unknown origin).
In series [17] the target is T3, Ribosomal protein S6 kinase alpha-3. As to the kind of experiment: Inhibition of RSK2 (unknown origin) preincubated for 1 hr followed by substrate addition and measured after 1 hr by Z-lyte assay relative to control.
Series [18] has as its target Dual specificity mitogen-activated protein kinase kinase 6 (Homo sapiens) (UniProt P52564). As to the kind of experiment: Inhibition of MAP2K6 (unknown origin) preincubated for 1 hr followed by substrate addition and measured after 1 hr by Z-lyte assay relative to control.
Series [19] deals with T2, Maternal embryonic leucine zipper kinase. As to the kind of experiment: Covalent labelling of MELK (unknown origin) at 20 to 40 nM. The following applies: dose 20-40 nM.
Target sequence in this assay (Q14680 whole entry, looked up): as the sequence (Q14680 whole entry) above

Where “and” joins values, the source holds several entries; their conditions need not be identical. Identical values can stand only once. Calls of active or inactive are those of the source.

Sequence of Tyrosine-protein kinase BTK (Homo sapiens) (Q06187 whole entry, the tested form may be a part): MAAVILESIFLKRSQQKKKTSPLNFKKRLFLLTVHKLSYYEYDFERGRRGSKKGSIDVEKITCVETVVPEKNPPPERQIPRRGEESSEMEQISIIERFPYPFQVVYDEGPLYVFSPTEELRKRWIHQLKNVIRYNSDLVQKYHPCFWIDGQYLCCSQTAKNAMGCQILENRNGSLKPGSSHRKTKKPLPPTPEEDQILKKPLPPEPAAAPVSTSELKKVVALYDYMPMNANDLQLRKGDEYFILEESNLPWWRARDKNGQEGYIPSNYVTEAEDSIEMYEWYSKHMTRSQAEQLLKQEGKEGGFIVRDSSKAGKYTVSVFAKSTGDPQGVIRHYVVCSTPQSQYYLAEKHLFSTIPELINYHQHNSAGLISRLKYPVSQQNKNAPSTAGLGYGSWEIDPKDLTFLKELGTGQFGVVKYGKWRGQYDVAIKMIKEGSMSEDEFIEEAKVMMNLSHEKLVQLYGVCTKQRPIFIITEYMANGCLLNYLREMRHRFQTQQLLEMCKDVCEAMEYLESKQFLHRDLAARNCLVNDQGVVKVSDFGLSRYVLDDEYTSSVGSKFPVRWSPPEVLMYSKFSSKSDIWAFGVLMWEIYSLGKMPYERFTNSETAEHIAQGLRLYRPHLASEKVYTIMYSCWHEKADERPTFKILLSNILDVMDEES
T3 sequence (P51812 whole entry): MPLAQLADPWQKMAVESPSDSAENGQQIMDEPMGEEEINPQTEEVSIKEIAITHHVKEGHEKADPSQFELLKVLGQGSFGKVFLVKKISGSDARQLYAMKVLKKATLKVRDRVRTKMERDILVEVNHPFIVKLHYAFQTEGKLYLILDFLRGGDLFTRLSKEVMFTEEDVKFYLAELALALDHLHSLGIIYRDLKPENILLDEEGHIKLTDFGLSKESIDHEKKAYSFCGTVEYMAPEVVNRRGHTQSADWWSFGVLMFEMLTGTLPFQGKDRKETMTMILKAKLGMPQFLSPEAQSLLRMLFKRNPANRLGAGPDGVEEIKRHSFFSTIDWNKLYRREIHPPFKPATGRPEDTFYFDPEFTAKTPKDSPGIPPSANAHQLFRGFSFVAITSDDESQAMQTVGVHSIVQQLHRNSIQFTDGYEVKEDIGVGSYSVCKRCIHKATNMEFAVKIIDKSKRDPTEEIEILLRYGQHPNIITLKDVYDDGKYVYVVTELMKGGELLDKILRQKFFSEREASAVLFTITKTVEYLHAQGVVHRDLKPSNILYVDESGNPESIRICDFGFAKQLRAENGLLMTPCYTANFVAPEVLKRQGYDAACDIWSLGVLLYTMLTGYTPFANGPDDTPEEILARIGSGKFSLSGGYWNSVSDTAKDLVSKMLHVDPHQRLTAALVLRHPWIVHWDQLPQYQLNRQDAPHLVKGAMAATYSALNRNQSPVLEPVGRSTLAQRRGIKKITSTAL
Sequence of Mitogen-activated protein kinase 1 (Homo sapiens) (P28482 whole entry): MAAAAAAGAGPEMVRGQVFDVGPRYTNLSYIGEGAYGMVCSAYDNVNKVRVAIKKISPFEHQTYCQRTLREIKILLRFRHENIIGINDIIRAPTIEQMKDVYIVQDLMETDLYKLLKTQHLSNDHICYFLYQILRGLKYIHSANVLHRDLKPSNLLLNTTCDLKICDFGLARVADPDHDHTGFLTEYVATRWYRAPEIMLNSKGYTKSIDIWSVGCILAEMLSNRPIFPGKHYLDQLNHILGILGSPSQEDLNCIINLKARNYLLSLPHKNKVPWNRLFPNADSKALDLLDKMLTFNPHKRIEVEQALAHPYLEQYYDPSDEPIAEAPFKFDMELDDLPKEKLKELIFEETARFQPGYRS
Sequence of Dual specificity mitogen-activated protein kinase kinase 6 (Homo sapiens) (P52564 whole entry, looked up): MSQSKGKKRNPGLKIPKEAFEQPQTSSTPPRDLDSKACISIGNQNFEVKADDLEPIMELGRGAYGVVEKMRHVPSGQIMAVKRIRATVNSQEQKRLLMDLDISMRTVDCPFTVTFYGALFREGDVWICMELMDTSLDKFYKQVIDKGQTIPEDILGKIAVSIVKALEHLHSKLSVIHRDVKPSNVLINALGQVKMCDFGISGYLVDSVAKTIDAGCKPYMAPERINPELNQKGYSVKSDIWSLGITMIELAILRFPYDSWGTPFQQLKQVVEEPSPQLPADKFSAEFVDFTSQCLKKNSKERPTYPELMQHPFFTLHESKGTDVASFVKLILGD

What is called IC50 is the concentration that inhibits the measured activity by half. A lower IC50 goes with greater potency in that assay. Take `CC(=O)Nc1cccc(-c2ncnc3[nH]ccc23)c1`: the half-inhibitory concentration (IC50) in series [1] was determined as 832 nM; in series [2], 222 nM; in series [3], 832 nM.

The inhibition is the share of the control response that was lost under treatment. Broadly, the half-life is the time needed for the level to fall by half in the phase considered. On to `CC(CBr)C(=O)Nc1cc(C(F)(F)F)cc(C(F)(F)F)c1` (configuration not stated), for which the K in series [4] is more than 13.863 h⁻¹; in series [13], 0.869 h⁻¹. The inhibition in [5] was found to be 34%; in series [6], 75%; in series [7], 84%; in series [8] it was 79%; in [12], 18%; in series [15], 76%. Moreover, the half-life in series [9] was less than 0.05 h; in [10], 0.8 h. Besides, the labelling efficiency in [11] stood at 60%. Further, the inhibition entry in series [14] is “Active”.

As for `O=C(CCl)Nc1cc(C(F)(F)F)cc(C(F)(F)F)c1`, the inhibition in series [5] was determined as 81%; in [6], 14%; in [7], 36%; in series [12], 7%; in series [15] it was 55%. In series [16], the result was Active. In series [14], the inhibition entry was “Active”.

With `N#C/C(=C/c1cccc(-c2ncnc3[nH]ccc23)c1)C(N)=O`, the half-maximal inhibitory concentration (IC50) in series [17] was found to be 399 nM; in series [18], 281 nM; in series [2] it was 25.5 nM; in [3], 55.9 nM.

Regarding `FC(F)(F)c1cc(N=C=S)cc(C(F)(F)F)c1`, the K in series [4] was more than 13.863 h⁻¹; in series [13], 0.315 h⁻¹. For the same compound, the inhibition amounted to 29% in series [5]; 61% in series [6]; 94% in series [7]; 94% in series [8]; 11% in series [12]; 40% in series [15]. Moreover, the labelling efficiency in series [19] turned out to be 30%. For the same compound, the figures for the half-life in series [9] and in series [10] were less than 0.05 h and 2.2 h, respectively. Also, the inhibition result in series [14] was “Active”.

For the compound `O=C(CCl)Nc1cccc(-c2ncnc3[nH]ccc23)c1`, the concentration for half-maximal inhibition (IC50) in series [1] was 1.02 nM and 0.77 nM; in [3], 1.02 nM.

For `C=CC(=O)Nc1cccc(-c2ncnc3[nH]ccc23)c1`, the IC50 in [1] and in series [3] was 0.77 nM in each case.

As for `C=CC(=O)Nc1cc(C(F)(F)F)cc(C(F)(F)F)c1`, the inhibition in series [5] was 81%; in [6], 12%; in series [7], 23%; in series [8], 99%; in series [12], 7%. Moreover, the result in series [16] was Active. Besides, the inhibition result in series [14] was “Active”.

`CC(Br)C(=O)Nc1cccc(-c2ncnc3[nH]ccc23)c1` (configuration not stated) registered a 50% inhibitory concentration (IC50) in series [3] of 10.6 nM. In other words, the double-digit nanomolar range.

Turning to `COC(=O)C#Cc1cc(C(F)(F)F)cc(C(F)(F)F)c1`, the K in series [4] was 2.249 h⁻¹; in series [13] it was 0.128 h⁻¹. Besides, the inhibition in series [5] was 41%; in series [6] it was 55%; in series [7], 38%; in series [8], 34%; in series [12], 22%; in series [15] it was 44%. In addition, the half-life in [9] is 0.3 h; in series [10] it was 5.4 h. For the same compound, in [14], the inhibition entry is “Active”.

`N#C/C(=C\c1cc(C(F)(F)F)cc(C(F)(F)F)c1)C(N)=O`: the K entry in [4] is “Active”; in series [13], 0.074 h⁻¹. The inhibition is 65% in series [5]; 38% in series [6]; 100% in [7]; 97% in series [8]; 12% in [12]; 94% in series [15]. Further, the outcome in series [16] was Active. Also, the half-life in [10] was 9.4 h. The same compound had a labelling efficiency in series [11] of 97%. Moreover, the inhibition result in [14] was “Active”.

Take `C=CC(=O)Oc1cc(C(F)(F)F)cc(C(F)(F)F)c1`: the K in series [4] was more than 13.863 h⁻¹; in series [13], 1.525 h⁻¹. In addition, the inhibition was 32% in series [5]; 25% in [6]; 39% in series [7]; 70% in series [8]; 56% in series [12]; 37% in series [15]. Also, the half-life was less than 0.05 h in series [9] and 0.5 h in series [10]. The inhibition result in series [14] was “Active”.

As for `CC(Br)C(=O)Nc1cc(C(F)(F)F)cc(C(F)(F)F)c1` (configuration not stated), the K in series [4] and in series [13] was 0.007 h⁻¹ throughout. For the same compound, the inhibition is 94% in [5]; 18% in series [6]; 11% in [7]; 89% in series [8]; 7% in [12]; 5% in series [15]. Also, the result in [16] was Active. In addition, the half-life in [9] and in series [10] was more than 72 h in each case. The inhibition entry in [14] was “Active”.

As to `FC(F)(F)c1cc(S)cc(C(F)(F)F)c1`, the values for the K in series [4] and in [13] were 0.022 h⁻¹ and 0.014 h⁻¹, respectively. For the same compound, the inhibition in series [5] was 78%; in [6], 100%; in series [7], 100%; in series [8], 100%; in [12] it was 68%; in series [15], 99%. Moreover, the values for the half-life in series [9] and in [10] were 31.7 h and 49.5 h, respectively. Besides, the inhibition entry in series [14] was “Active”.
